Results published in ChEMBL document CHEMBL4138056, “T- and B-cell immunosuppressive activity of novel α-santonin analogs with humoral and cellular immune response in Balb/c mice” (Medchemcomm, 2017).

Legend:
B-cell line [1] = test: Immunosuppressive activity in Balb/c mouse B cells assessed as inhibition of LPS-induced cell proliferation at 100 uM after 48 hrs by MTT assay relative to control; type: functional
How it was run: (§1)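 Balb/c spleen single-cell suspension, RBCs lysed with tris-ammonium chloride, viability by trypan blue; 1×10^6 cells/mL stimulated with LPS (10 μg/mL) for B cells, test agent 1, 10 or 100 μM, 48 h at 37 °C, 5% CO2. MTT 4 h, DMSO solubilization, OD 540 nm; % change vs mitogen control; triplicate, three separate experiments.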

Murine T-cell line [2] = test: Cytotoxicity against Balb/c mouse T cells assessed as decrease in cell survival at 10 uM by MTT assay; type: cell-based
How it was run: (§2)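 Balb/c splenocytes (RBC lysed with tris-ammonium chloride, trypan blue viability) seeded at 1×10^6 cells/mL with Con A or LPS (10 μg/mL each) and test agent at 1, 10 or 100 μM for 48 h at 37 °C, 5% CO2; MTT added for 4 h, formazan dissolved in DMSO, OD 540 nm. Cytotoxicity scored +/−; triplicate, three separate experiments.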

B-cell line [3] = test: Cytotoxicity against Balb/c mouse B cells assessed as decrease cell survival at 100 uM by MTT assay; type: cell-based; how it was run: as §2
B-cell line [4] = test: Cytotoxicity against Balb/c mouse B cells assessed as decrease cell survival at 1 uM by MTT assay; type: cell-based; how it was run: as §2
Murine T-cell line [5] = test: Immunosuppressive activity in Balb/c mouse T cells assessed as inhibition of ConA-induced cell proliferation at 100 uM after 48 hrs by MTT assay relative to control
Murine T-cell line [6] = test: Immunosuppressive activity in Balb/c mouse T cells assessed as inhibition of ConA-induced cell proliferation at 10 uM after 48 hrs by MTT assay relative to control
Murine T-cell line [7] = test: Cytotoxicity against Balb/c mouse T cells assessed as decrease in cell survival at 100 uM by MTT assay; type: cell-based; how it was run: as §2
B-cell line [8] = test: Immunosuppressive activity in Balb/c mouse B cells assessed as inhibition of LPS-induced cell proliferation at 10 uM after 48 hrs by MTT assay relative to control; type: functional; how it was run: as §1
Murine T-cell line [9] = test: Immunosuppressive activity in Balb/c mouse T cells assessed as inhibition of ConA-induced cell proliferation at 1 uM after 48 hrs by MTT assay relative to control
B-cell line [10] = test: Immunosuppressive activity in Balb/c mouse B cells assessed as inhibition of LPS-induced cell proliferation at 1 uM after 48 hrs by MTT assay relative to control; type: functional; how it was run: as §1
B-cell line [11] = test: Cytotoxicity against Balb/c mouse B cells assessed as decrease cell survival at 10 uM by MTT assay; type: cell-based; how it was run: as §2
Murine T-cell line [12] = test: Cytotoxicity against Balb/c mouse T cells assessed as decrease in cell survival at 1 uM by MTT assay; type: cell-based; how it was run: as §2
B-cell line [13] = test: Immunostimulant activity in Balb/c mouse B cells assessed as induction of LPS-induced cell proliferation at 100 uM after 48 hrs by MTT assay relative to control; type: cell-based; how it was run: as §1
Murine T-cell line [14] = test: Immunostimulant activity in Balb/c mouse T cells assessed as induction of ConA-induced cell proliferation at 100 uM after 48 hrs by MTT assay relative to control

Row | SMILES | inhibition at 100 µM (B-cell line [1]) [%] | Activity (Murine T-cell line [2]) | Activity (B-cell line [3]) | Activity (B-cell line [4]) | inhibition at 100 µM (Murine T-cell line [5]) [%] | inhibition at 10 µM (Murine T-cell line [6]) [%] | Activity (Murine T-cell line [7]) | inhibition at 10 µM (B-cell line [8]) [%] | inhibition at 1 µM (Murine T-cell line [9]) [%] | inhibition at 1 µM (B-cell line [10]) [%] | Activity (B-cell line [11]) | Activity (Murine T-cell line [12]) | Activity (B-cell line [13]) [%] | Activity (Murine T-cell line [14]) [%]
1 | CC(=O)Oc1cc(C)c2c(c1C)[C@@H]1OC(=O)[C@@H](C)[C@@H]1CC2 | 68 | Non-Toxic | Toxic | Non-Toxic | 63 | 45.2 | Toxic | 44.3 | 39.7 | 51.8 | Non-Toxic | Non-Toxic | – | –
2 | Cc1cc(O)c(C)c2c1CC[C@H]1[C@H](C)C(=O)O[C@@H]21 | – | Toxic | Toxic | Toxic | – | 27.4 | Toxic | 24.9 | 22.1 | 23.3 | Toxic | Toxic | 38.25 | 58.13
3 | CCCCCOc1cc(C)c2c(c1C)[C@@H]1OC(=O)[C@@H](C)[C@@H]1CC2 | 9.59 | Toxic | Toxic | Toxic | 29.4 | 33.1 | Toxic | 32.4 | 11.1 | 29.5 | Toxic | Toxic | – | –
4 | CCC(=O)Oc1cc(C)c2c(c1C)[C@@H]1OC(=O)[C@@H](C)[C@@H]1CC2 | 69 | Toxic | Toxic | Toxic | 41 | 33 | Toxic | 43 | 11.7 | 20 | Toxic | Toxic | – | –
5 | Cc1cc(OC(=O)CCC(=O)O)c(C)c2c1CC[C@H]1[C@H](C)C(=O)O[C@@H]21 | 5.2 | Toxic | Toxic | Non-Toxic | 61.7 | 53.4 | Toxic | 42.7 | 29.4 | 33.3 | Toxic | Non-Toxic | – | –
6 | COc1ccc(NC(=O)CCC(=O)Oc2cc(C)c3c(c2C)[C@@H]2OC(=O)[C@@H](C)[C@@H]2CC3)cc1 | 68 | Non-Toxic | Toxic | Non-Toxic | 58 | 35 | Toxic | 52 | 1 | 17.7 | Non-Toxic | Non-Toxic | – | –
7 | CCCOc1cc(C)c2c(c1C)[C@@H]1OC(=O)[C@@H](C)[C@@H]1CC2 | 43 | Toxic | Toxic | Non-Toxic | – | 41 | Toxic | 49 | 33 | 47 | Toxic | Non-Toxic | – | 36
8 | Cc1cc(OC(=O)CCC(=O)Nc2ccccc2Cl)c(C)c2c1CC[C@H]1[C@H](C)C(=O)O[C@@H]21 | 69 | Non-Toxic | Non-Toxic | Non-Toxic | 56 | 45 | Non-Toxic | 51 | 13 | 27.7 | Non-Toxic | Non-Toxic | – | –
9 | CCCC(=O)Oc1cc(C)c2c(c1C)[C@@H]1OC(=O)[C@@H](C)[C@@H]1CC2 | 69.8 | Non-Toxic | Non-Toxic | Non-Toxic | 71.9 | 38 | Non-Toxic | 35.4 | 28.5 | 12.5 | Non-Toxic | Non-Toxic | – | –
10 | CCCCOc1cc(C)c2c(c1C)[C@@H]1OC(=O)[C@@H](C)[C@@H]1CC2 | 39 | Non-Toxic | Non-Toxic | Non-Toxic | 33.8 | 51 | Non-Toxic | 33.3 | 32 | 25.2 | Non-Toxic | Non-Toxic | – | –
11 | CCCCCC(=O)Oc1cc(C)c2c(c1C)[C@@H]1OC(=O)[C@@H](C)[C@@H]1CC2 | – | Toxic | Toxic | Non-Toxic | 78.9 | 46 | Toxic | 26 | 39.4 | 22.9 | Toxic | Non-Toxic | 7.29 | –
12 | Cc1cc(OC(=O)c2ccccc2)c(C)c2c1CC[C@H]1[C@H](C)C(=O)O[C@@H]21 | 17.7 | Non-Toxic | Non-Toxic | Non-Toxic | – | 39.4 | Non-Toxic | 43.8 | 71.8 | 18.8 | Non-Toxic | Non-Toxic | – | 23.94
13 | Cc1cc(OC(=O)CCC(=O)Nc2ccccc2F)c(C)c2c1CC[C@H]1[C@H](C)C(=O)O[C@@H]21 | 77.9 | Non-Toxic | Non-Toxic | Non-Toxic | 66.7 | 41.7 | Non-Toxic | 44 | 16.7 | 21 | Non-Toxic | Non-Toxic | – | –
14 | COc1cc(C)c2c(c1C)[C@@H]1OC(=O)[C@@H](C)[C@@H]1CC2 | 21 | Toxic | Toxic | Toxic | 16.1 | 23.2 | Toxic | 19.1 | 50 | 42 | Toxic | Toxic | – | –
15 | CCCCC(=O)Oc1cc(C)c2c(c1C)[C@@H]1OC(=O)[C@@H](C)[C@@H]1CC2 | – | Non-Toxic | Toxic | Non-Toxic | – | 29.6 | Toxic | 49 | 43.2 | 2.08 | Non-Toxic | Non-Toxic | 6.25 | 28.16
16 | CCOc1cc(C)c2c(c1C)[C@@H]1OC(=O)[C@@H](C)[C@@H]1CC2 | 46 | Toxic | Toxic | Non-Toxic | – | 5 | Toxic | 1 | 28 | 35 | Toxic | Non-Toxic | – | 16
17 | Cc1cc(OCc2ccc(Cl)cc2)c(C)c2c1CC[C@H]1[C@H](C)C(=O)O[C@@H]21 | 28 | Non-Toxic | Toxic | Non-Toxic | 45 | 33 | Toxic | 37 | 15 | 37 | Non-Toxic | Non-Toxic | – | –
